Test results: ChEMBL document CHEMBL1641448, “2-Hydroxycurcuminoid induces apoptosis of human tumor cells through the reactive oxygen species-mitochondria pathway” (2011)
Activity calls are given as the source filed them. No cut-off for these calls is given here.

Columns and labels:
SW-620 [1] = test: Induction of ROS generation in human SW620 cells at 20 uM after 2 hrs relative to control; type: functional
Outline: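 SW620 cells were treated for 2 h. Intracellular ROS was read fluorimetrically with the DCF-DA probe (excitation 485 nm, emission 535 nm) and compared with DMSO-treated cells.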

SW-620 [2] = test: Cytotoxicity against human SW620 cells after 48 hrs […]; type: functional; settings: SW-620, 48 h
Outline: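 SW620 human colorectal tumor cells were exposed to a range of concentrations for 48 h. Cells were counted and GI50 was derived from growth inhibition.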

SW-620 [3] = test: Induction of apoptosis in human SW620 cells assessed as PARP degradation at 10 uM by fluorescence microscopy; type: functional, cell-based
SW-620 [4] = test: Induction of apoptosis in human SW620 cells assessed as PARP degradation at 10 uM by fluorescence microscopy in presence of N-acetyl-cysteine; type: functional, cell-based
[5] = tested on: MDA-MB-231 (Homo sapiens); test: Induction of apoptosis in human MDA-MB-231 cells assessed as change in cell morphology at 10 uM by fluorescence microscopy
[6] = tested on: MDA-MB-231 (Homo sapiens); test: Induction of apoptosis in human MDA-MB-231 cells assessed as change in cell morphology at 10 uM by fluorescence microscopy in presence of N-acetyl-cysteine
SW-620 [7] = test: Induction of apoptosis in human SW620 cells assessed as late apoptotic cells at 20 uM by annexin-V/propidium iodide staining; type: functional
Outline: (§1)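 SW620 cells were treated for 48 h with or without 1 mM NAC. Cells were stained with annexin V and propidium iodide, and the apoptotic distribution was determined by flow cytometry.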

SW-620 [8] = test: Induction of apoptosis in human SW620 cells assessed as increase in translocation of Bax to cytosol upto 48 hrs; type: functional, cell-based; settings: in the assay text read “to membrane fraction” for “to cytosol”
Outline: (§2)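 SW620 cells were treated for the indicated time intervals. Cytosolic and membrane fractions were separated by subcellular fractionation, and Bax and cytochrome c levels in each fraction were read by Western blot.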

SW-620 [9] = test: Induction of apoptosis in human SW620 cells assessed as caspase 3 activation at 10 uM by fluorescence microscopy; type: functional, cell-based
SW-620 [10] = test: Induction of apoptosis in human SW620 cells assessed as release of mitochondrial cytochrome c release to cytosol upto 48 hrs; type: functional, cell-based; outline: as §2
SW-620 [11] = test: Induction of apoptosis in human SW620 cells assessed as decrease in mitochondrial membrane potential after 6 to 12 hrs; type: functional, cell-based
Outline: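 Mitochondrial membrane potential in SW620 cells was followed as the red:green ratio (A590:A520) over 6–12 h of treatment.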

SW-620 [12] = test: Induction of cell cycle arrest in human SW620 cells assessed as accumulation at G2/M phase at 10 uM after 15 hrs by propidium iodide cytofluorimetric analysis; type: functional, cell-based
SW-620 [13] = test: Induction of apoptosis in human SW620 cells assessed as late apoptotic cells at 10 uM by annexin-V/propidium iodide staining; type: functional; outline: as §1
MCF-10A = test: Induction of cell cycle arrest in human MCF10A cells assessed as accumulation at G0/G1 phase at 10 uM after 15 hrs by propidium iodide cytofluorimetric analysis; type: functional, cell-based
SW-620 [14] = test: Induction of apoptosis in human SW620 cells assessed as caspase 3 activation at 10 uM by fluorescence microscopy in presence of N-acetyl-cysteine; type: functional, cell-based
DLD-1 = test: Cytotoxicity against human DLD1 cells after 48 hrs by WST1 assay; type: functional, cell-based
SW-620 [15] = test: Induction of apoptosis in human SW620 cells assessed as late apoptotic cells at 10 uM by annexin-V/propidium iodide staining in presence of N-acetyl-cysteine; type: functional; outline: as §1
HCT-116 = test: Cytotoxicity against human HCT116 cells after 48 hrs by WST1 assay; type: functional, cell-based
MDA-MB-231 = test: Induction of ROS generation in human MDA-MB-231 cells at 20 uM by fluorescence microscopy in presence of N-acetyl-cysteine; type: functional, cell-based

In the case of `CC(=O)/C=C/c1ccccc1O`, the “fold change (FC)” value (SW-620 [1]) is reported as 1.5.

Molecule `COc1cc(/C=C/C(=O)C(C)(C)C(=O)/C=C/c2ccc(O)c(OC)c2)ccc1O` has a GI50 (SW-620 [2]) of 7 µM.

In the case of `COc1cc(/C=C/C(=O)CC(=O)/C=C/c2ccc(O)c(OC)c2)ccc1O` [CURCUMIN], the GI50 (SW-620 [2]) is reported as 32 µM.

For `CC(C)C(=O)/C=C/c1ccccc1O`, the “fold change (FC)” value (SW-620 [1]) was 1.5.

For `CC(C)(C(=O)/C=C/c1ccccc1O)C(=O)/C=C/c1ccccc1O`, the Activity (SW-620 [3]) was “Active”, the Activity (SW-620 [4]) was “inactive” and the Activity [5] was “Active”. For the same molecule, the Activity [6] was “inactive”, the Activity (SW-620 [7]) was 78.77% and the Activity (SW-620 [8]) was “Active”. The Activity (SW-620 [9]) was “Active”, the Activity (SW-620 [10]) was “Active” and the “fold change (FC)” value (SW-620 [1]) was 1.5. The Activity (SW-620 [11]) was “Active”, the Activity (SW-620 [12]) was “Active” and the Activity (SW-620 [13]) was 73.53%. For the same molecule, the Activity (MCF-10A) was “Active”, the Activity (SW-620 [14]) was “inactive” and the GI50 (SW-620 [2]) was 7 µM. For the same molecule, the Activity (DLD-1) was “Active”, the Activity (SW-620 [15]) was 24.25% and the Activity (HCT-116) was “Active”.

For `CC(=O)/C=C(O)/C=C/c1ccccc1O`, the “fold change (FC)” value (SW-620 [1]) was 1.5.

With `O=C(/C=C(O)/C=C/c1ccccc1O)/C=C/c1ccccc1O` the “fold change (FC)” value (SW-620 [1]) was 1.5 and the GI50 (SW-620 [2]) was 35 µM.

For `O=C/C=C/c1ccccc1O` [2-HYDROXYCINNAMALDEHYDE], the Activity (MDA-MB-231) was “inactive”, the “fold change (FC)” value (SW-620 [1]) was 1.5 and the GI50 (SW-620 [2]) was 15 µM.

In the case of `CC(=O)C(C)(C)C(=O)/C=C/c1ccccc1O`, the “fold change (FC)” value (SW-620 [1]) is reported as 1.5 and the GI50 (SW-620 [2]) is reported as 40 µM.
